Hits are enriched below; roughly 2.3% of the tested compounds scored in any of these assays.
TRPC6 inh: mouse TRPC6 channel inhibition | AID 2553 | B-score at 10 µM | HEK293-TRPC6, membrane potential dye, ACh-evoked depolarization; stronger effect = lower value | 310,000 compounds, 1.1% hits;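 active means B-score under library mean minus 3 SD, initial fluorescence not abnormally high, positive integrated signal ratio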;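 further: B-score derived from integrated fluorescence ratio over the kinetic read; more negative B-score means stronger inhibition of depolarization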
TRPC4 PAM: TRPC4 (mouse) allosteric potentiation; Q9QUQ5; HEK293 TRPC4beta/mu-opioid, DAMGO EC20, Fluo-4 Ca2+ flux; stronger effect = higher value; B-score at 10 µM; 310,000 compounds, 0.42% hits;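 active means B-score of calcium response area above 5 SD of library B-scores, with initial fluorescence ratio within 5 SD of library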
Target sequence (Q9QUQ5 whole entry, looked up): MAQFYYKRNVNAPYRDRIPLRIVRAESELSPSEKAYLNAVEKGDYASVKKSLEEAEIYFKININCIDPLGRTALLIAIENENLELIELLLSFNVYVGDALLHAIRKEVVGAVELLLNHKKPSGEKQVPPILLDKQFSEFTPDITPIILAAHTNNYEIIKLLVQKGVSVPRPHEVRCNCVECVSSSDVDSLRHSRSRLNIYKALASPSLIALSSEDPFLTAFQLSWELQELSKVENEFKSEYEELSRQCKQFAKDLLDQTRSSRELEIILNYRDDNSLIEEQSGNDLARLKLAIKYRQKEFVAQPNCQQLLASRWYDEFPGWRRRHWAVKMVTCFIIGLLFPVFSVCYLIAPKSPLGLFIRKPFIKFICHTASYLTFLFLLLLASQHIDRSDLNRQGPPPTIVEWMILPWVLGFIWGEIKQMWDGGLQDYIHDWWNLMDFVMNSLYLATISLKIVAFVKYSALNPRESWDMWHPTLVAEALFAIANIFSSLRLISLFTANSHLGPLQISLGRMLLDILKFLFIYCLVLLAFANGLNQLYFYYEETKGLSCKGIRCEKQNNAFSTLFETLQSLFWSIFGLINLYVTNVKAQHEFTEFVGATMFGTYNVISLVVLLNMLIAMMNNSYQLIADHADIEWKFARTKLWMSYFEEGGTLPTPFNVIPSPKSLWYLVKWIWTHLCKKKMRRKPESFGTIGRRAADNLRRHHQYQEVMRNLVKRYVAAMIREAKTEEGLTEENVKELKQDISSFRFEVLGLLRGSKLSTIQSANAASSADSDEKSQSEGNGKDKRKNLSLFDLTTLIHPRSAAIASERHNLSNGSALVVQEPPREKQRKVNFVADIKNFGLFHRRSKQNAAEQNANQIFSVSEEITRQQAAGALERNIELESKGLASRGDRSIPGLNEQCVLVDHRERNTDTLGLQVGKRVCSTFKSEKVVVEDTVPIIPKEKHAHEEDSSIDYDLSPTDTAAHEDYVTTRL
TRPC4 agonist: opens the mouse TRPC4 cation channel; Q9QUQ5; HEK293 TRPC4beta/mu-opioid, Fluo4 calcium fluorescence; stronger effect = higher value; B-score at 10 µM; 310,000 compounds, 0.49% hits; AID 2237;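 active means B-score above 5 SD of library B-scores, and initial fluorescence ratio not above library mean plus 5 SD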;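 further: positive B-score marks a calcium rise read as TRPC4 activation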
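Material: HEK293 stable line with TRPC4beta plus mu-opioid receptor; technique: Fluo4 calcium-sensitive dye fluorescence, kinetic, 1 Hz baseline; timing: Fluo4 dye loading 45 min at room temperature, 110 s recording; controls: assay buffer as low control, maximal DAMGO as high control; read-out: integrated baseline-normalised fluorescence ratio, converted to per-well B score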
TRPC6 act: activators of mouse TRPC6 channel | AID 2550 | B-score at 10 µM | HEK293-TRPC6 membrane potential dye fluorescence; stronger effect = higher value | 310,000 compounds, 0.13% hits | Q61143;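 active means B-score of the integrated fluorescence ratio above library mean plus 3 SD, and starting fluorescence ratio within library mean plus 5 SD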;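 further: higher score means more depolarization so channel activation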
TRPC4 inh: blocks the mouse TRPC4 cation channel; AID 2247; Q9QUQ5; 300,000 compounds, 0.39% hits; HEK293 TRPC4beta/mu-opioid, DAMGO-evoked Fluo4 calcium flux; stronger effect = lower value; B-score at 10 µM;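 active means B-score over 3 SD under the library average, no early fluorescence shift, positive overall ratio signal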
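Material: HEK293 cells with stable TRPC4beta plus mu-opioid receptor expression / Probe or stimulus: DAMGO in two steps, submaximal then maximal / Compound: single concentration per test compound / Technique: kinetic Fluo4 fluorescence imaging of calcium influx / Read-out: per-well B score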
TRPC4 spec 2: second check of whether TRPC6 inhibitors also affect mouse TRPC4; shares compounds with TRPC6 inh; HEK293 TRPC4/MOR, membrane potential dye fluorescence; channel activated by saturating DAMGO dose; inhibition, % at 10 µM; 920 compounds, 42% hits; AID 2776;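 active means compounds whose fluorescence signal differed from control wells by over 3 SD, either direction, in both duplicate plates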
TRPC4 spec: tests whether TRPC6 inhibitors also affect mouse TRPC4; shares compounds with TRPC6 inh; HEK293 TRPC4/mu-opioid, membrane potential fluorescence; activity change, negative = inhibition, % at 10 µM; 920 compounds, 61% hits; AID 2777;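 active means rise or fall in signal beyond 3 SD of buffer-only wells in both replicate plates, either sign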;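 further: integrated kinetic ratio of fluorescence range over baseline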
HEK293 MPD ctr 2-1: parental HEK293 nonspecific activity of TRPC6 inhibitors, second screen. shares compounds with TRPC6 inh. parental HEK293 membrane potential dye fluorescence; maximal acetylcholine challenge after compound addition. signal change vs control, % at 10 µM. 920 compounds, 31% hits. AID 2779;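 active means membrane potential signal moving either way by over 3 SD of the maximum-effect control, in both duplicate plates, meaning non-specific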
HEK293 MPD ctr-1: counter-screen for TRPC6 inhibitors: effect in parental HEK293 cells; 920 compounds, 60% hits; membrane potential signal change, % at 10 µM; shares compounds with TRPC6 inh; AID 2780; parental HEK293 membrane potential dye fluorescence;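 active means membrane potential signal shifting up or down by more than 3 SD of buffer-only wells, on both duplicate plates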
HEK293 MPD ctr-2: parental HEK293 nonspecific activity of TRPC6 modulators; shares compounds with TRPC6 inh; membrane potential dye fluorescence; membrane potential signal change, % at 10 µM; 2,400 compounds, 51% hits; AID 488924;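 active means membrane potential signal moves up or down beyond 5 SD from buffer-only wells, on both duplicate plates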
HEK293 MPD ctr 2-2: parental HEK293 nonspecific activity of TRPC6 modulators, second screen. shares compounds with TRPC6 inh. inhibition, % at 10 µM. 2,400 compounds, 14% hits. membrane potential dye fluorescence; after compound, maximal acetylcholine stimulation. AID 488926;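 active means membrane potential signal drops by more than 5 SD from the mean control signal, in both duplicate plates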
TRPC4/MOR mod: tests whether TRPC6 modulators also affect mouse TRPC4 | shares compounds with TRPC6 inh | HEK293 TRPC4/mu-opioid, membrane potential fluorescence | percent change from control (negative = decrease, positive = increase), % at 10 µM | 2,400 compounds, 69% hits | AID 488927;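 active means membrane potential signal moved up or down beyond 5 SD of buffer control wells, in both duplicate plates, actives on both sides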
TRPC4 ctr inh 2: second check of whether TRPC6 modulators also affect mouse TRPC4; inhibition, % at 10 µM; shares compounds with TRPC6 inh; 2,400 compounds, 55% hits; HEK293 TRPC4/mu-opioid, membrane potential dye fluorescence; stimulated with maximal-effect DAMGO;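 active means drop in membrane potential signal beyond 5 SD of the control wells in both duplicate plates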;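 further: TRPC4 counter screen for TRPC6 hits run under conditions tuned for TRPC6 not TRPC4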
TRPC6 inh conf: mouse TRPC6 inhibitor confirmation; shares compounds with TRPC6 inh; HEK293-TRPC6, membrane potential dye, ACh-evoked depolarization; inhibition, % at 10 µM; 3,300 compounds, 43% hits; AID 488960;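 active means fluorescence ratio falls more than 5 SD below the full-stimulation control mean, in both duplicate runs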;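 further: integrated fluorescence ratio of peak minus minimum over baseline after agonist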
TRPC6 act conf: confirmation of mouse TRPC6 activators. shares compounds with TRPC6 inh. HEK293-TRPC6 membrane potential dye fluorescence, FDSS. activation, % at 10 µM. 2,800 compounds, 11% hits;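 active means ratio signal rise beyond 5 SD above unstimulated control wells' mean, seen in both duplicate runs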
Hits are given with their value; 0 = inactive; - = no result shown.

SMILES	TRPC6 inh	TRPC4 PAM	TRPC4 agonist	TRPC6 act	TRPC4 inh	HEK293 MPD ctr-2	HEK293 MPD ctr 2-2	TRPC4/MOR mod	TRPC4 ctr inh 2	TRPC6 inh conf	TRPC6 act conf	others
CC(=O)Nc1ccc(CN2CCc3c([nH]c4ccccc34)C2c2ccccn2)cc1 (stereo unspecified)	-7.3	0	54	0	0	0	0	66%	70%	0	0
COc1ccc(S(=O)(=O)Nc2ccc(N3CCOCC3)nc2)cc1	-5.02	0	0	0	0	0	0	0	0	0	0
S=C(Nc1ccc(Oc2ccccc2)cc1)N1CCOCC1	0	0	0	0	0	-	-	-	-	-	-
CCN(CC)CCOC(=O)C1c2ccccc2Oc2ccccc21	-9.97	0	0	0	0	-	-	-	-	81.4%	-	TRPC4 spec 2=0;TRPC4 spec=7.9%;HEK293 MPD ctr 2-1=28.5%;HEK293 MPD ctr-1=6.7%
CCCCCCCCOC(=O)C[N+](C)(C)C/C=C(/C)Cl	-7.6	0	0	0	0	-	-	-	-	61%	0	TRPC4 spec 2=0;TRPC4 spec=0.1%;HEK293 MPD ctr 2-1=0;HEK293 MPD ctr-1=2.3%
N#Cc1ccc(Oc2ncccn2)cc1	0	0	0	0	0	-	-	-	-	-	-
Cc1ccc(C)c(C(=O)c2c(C)nc3sccn23)c1	-6.1	0	0	0	0	0	0	10%	0	0	0
Cc1cccc(NC(=S)NC(C)CCc2ccccc2)c1 (stereo unspecified)	0	0	0	0	0	-	-	-	-	-	-
CCN(CC)S(=O)(=O)c1cccc(C(=O)Nc2ccc(S(=O)(=O)NC3=NCCCCC3)cc2)c1	0	0	0	0	0	-	-	-	-	-	-
CN1CCN(c2ccc(Cl)cc2NC(=O)c2ccc(S(=O)(=O)N3CCCCCC3)cc2)CC1	0	0	0	0	0	-	-	-	-	-	-
CC(C)OCCCN(C)C1CCN(S(=O)(=O)c2ccc(-c3cc(C(F)(F)F)no3)s2)CC1	0	0	0	0	0	-	-	-	-	-	-
COc1ccc(Cl)cc1NC(=O)CNC(c1ccccc1)c1ccccc1	0	0	0	0	0	-	-	-	-	-	-
CCOc1ccccc1C(C(=O)NC1CCCC1)N(Cc1ccco1)C(=O)CNC(=O)c1ccco1 (stereo unspecified)	0	0	0	14	0	350%	90%	78%	0	-	150%
CCN(CC(=O)Nc1ccccc1C(F)(F)F)C(=O)c1ccccc1Cc1ccccc1	0	0	0	0	0	-	-	-	-	-	-
Cc1c(N(C)S(=O)(=O)c2cccc(C(=O)NCC3CCCO3)c2)c(=O)n(-c2ccccc2)n1C (stereo unspecified)	0	0	0	0	0	-	-	-	-	-	-
CCOC(=O)c1sc(=S)n(-c2ccccc2Cl)c1SC	-7.7	0	0	0	0	-	-	-	-	0	0	TRPC4 spec 2=0;TRPC4 spec=0;HEK293 MPD ctr 2-1=0;HEK293 MPD ctr-1=0
O=[N+]([O-])c1ccc(S(=O)(=O)Nc2nc3ccccc3nc2Nc2ccccc2)cc1	0	0	0	0	0	-	-	-	-	-	-
CC(C)N(CCCNC(=O)Cn1c(=O)c2cccn2c2ccc(F)cc21)Cc1ccccc1	0	0	0	0	0	-	-	-	-	-	-
CCOC(=O)N1CCN(C(=O)c2cccc(NS(=O)(=O)c3ccc(F)c(F)c3)c2)CC1	0	0	0	0	0	-	-	-	-	-	-
O=C(Cc1cccc2ccccc12)Nc1ccc(O)cc1C(=O)O	0	0	0	0	0	-	-	-	-	-	-
Cc1ccc(C)c2nc3sc(C(=O)N4CCOCC4)c(N)c3cc12	-8.65	0	74	32.7	0	898.5%	0	128.5%	0	0	78.5%
CC(Nc1nc(-c2ccccc2O)nc2ccccc12)c1ccccc1 (stereo unspecified)	0	0	0	0	0	-	-	-	-	-	-
COC(=O)c1cccc(CSC(=S)N2CCCC2)c1	0	0	0	12.7	0	0	0	0	0	-	130.0%
CCNCCOC(c1ccccc1)c1ccccc1	-5.81	0	0	0	0	142.5%	0	27.0%	36.0%	0	-
O=C(Nc1ccc(Cl)c([N+](=O)[O-])c1)c1ccncc1	0	0	0	0	0	-	-	-	-	-	-
SMILES	TRPC6 inh	TRPC4 PAM	TRPC4 agonist	TRPC6 act	TRPC4 inh	HEK293 MPD ctr-2	HEK293 MPD ctr 2-2	TRPC4/MOR mod	TRPC4 ctr inh 2	TRPC6 inh conf	TRPC6 act conf	others
Clc1cccc(OCCCn2ccnc2)c1	0	0	0	0	0	-	-	-	-	-	-
COc1ccc(OC)c(CNc2ncc(-c3ccc(F)cc3)n2C)c1	-5.31	0	0	0	0	0	0	0	67.5%	57.0%	0
CC(C)(C)C(=O)OCc1nc(-c2ccc(C(F)(F)F)cc2)cs1	0	0	0	0	0	-	-	-	-	-	-
COc1ccc(NC(=O)CCCN2C(=O)C3CC=CCC3C2=O)cc1 (stereo unspecified)	0	0	0	0	0	-	-	-	-	-	-
COc1cc(C2C(C#N)=C(N)Oc3cc(N(C)C)ccc32)cc2c1OCO2 (stereo unspecified)	0	0	64	12	0	256%	0	53%	0	0	62%
CCOC(=O)c1ccc(NC(=S)N(CCN2CCCCCC2)Cc2ccco2)cc1	0	0	0	0	0	-	-	-	-	-	-
O=C(COc1ccccc1)Nc1ccncc1Cl	0	0	0	0	0	-	-	-	-	-	-
CCCn1c(NCc2ccc3c(c2)OCO3)nc2ccccc21	-5.2	0	0	0	0	0	0	8.0%	74%	44%	0
COc1ccc(Br)cc1CN(C)C(=O)c1ccccc1OCc1c(C)noc1C	0	0	0	0	0	-	-	-	-	-	-
Cc1ccccc1-c1nc(-c2ccc(NC(=O)c3cccs3)cc2)no1	-7.11	0	0	0	0	-	-	-	-	0	0	TRPC4 spec 2=0;TRPC4 spec=0;HEK293 MPD ctr 2-1=0;HEK293 MPD ctr-1=0
Nc1c(-c2ccccc2)sc2ccc3ccccc3[n+]12	-5	0	0	0	0	-99%	0	-18%	0	44%	0
